According to ChEMBL document CHEMBL4011643, “Triaryl Benzimidazoles as a New Class of Antibacterial Agents against Resistant Pathogenic Microorganisms” (J Med Chem, 2017):
Converted amounts (≈) assume the structure as drawn. The source made the active and inactive calls.

Tests used:
Klebsiella pneumoniae [1] = assay: Ratio of MIC for Klebsiella pneumoniae M6 in absence of Pa-beta-N to MIC for Klebsiella pneumoniae M6 in presence of Pa-beta-N; type: functional
In short: (§1)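 Both MICs were by TSB broth microdilution, with an OD600 <0.1 cutoff at 20 h.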

Acinetobacter baumannii [2] = assay: Antibacterial activity against Acinetobacter baumannii ATCC 17978 after 20 hrs in the presence of Pa-beta-N and magnesium ions by broth microdilution method; type: functional; settings: ATCC 17978, 20 h
In short: (§2)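 Broth microdilution in Tryptic Soy Broth, done in triplicate. Growth was read as OD600 after 20 h. MIC is the lowest drug concentration giving OD600 below 0.1.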

Klebsiella pneumoniae [3] = assay: Antibacterial activity against Klebsiella pneumoniae M6 after 20 hrs in the presence of Pa-beta-N and magnesium ions by broth microdilution method; type: functional; settings: M6, 20 h; in short: as §2
Klebsiella pneumoniae [4] = assay: Antibacterial activity against Klebsiella pneumoniae NCTC 13368 after 20 hrs in the presence of PMBN by broth microdilution method; type: functional; settings: NCTC 13368, 20 h; in short: as §2
Acinetobacter baumannii [5] = assay: Antibacterial activity against Acinetobacter baumannii AYE after 20 hrs in the presence of PMBN by broth microdilution method; type: functional; in short: as §2
Pseudomonas aeruginosa [6] = assay: Ratio of MIC for Pseudomonas aeruginosa NCTC 13437 in absence of Pa-beta-N to MIC for Pseudomonas aeruginosa NCTC 13437 in presence of Pa-beta-N; type: functional; in short: as §1
Acinetobacter baumannii [7] = assay: Antibacterial activity against Acinetobacter baumannii AYE after 20 hrs in the presence of Pa-beta-N and magnesium ions by broth microdilution method; type: functional; in short: as §2
Enterococcus faecium = assay: Antibacterial activity against vancomycin-resistant Enterococcus faecium NCTC 12204 after 20 hrs by broth microdilution method; type: functional; settings: NCTC 12204, 20 h
In short: (§3)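 Broth microdilution in Tryptic Soy Broth; growth read as OD600 after 20 h. MIC taken as the lowest drug concentration giving OD600 below 0.1. Run in triplicate.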

Klebsiella pneumoniae [8] = assay: Ratio of MIC for Klebsiella pneumoniae NCTC 13368 in absence of PMBN to MIC for Klebsiella pneumoniae NCTC 13368 in presence of PMBN; type: functional
In short: (§4)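 Fold change: MIC without divided by MIC with 30 μg/mL PMBN. Both MICs were by TSB broth microdilution, with an OD600 <0.1 cutoff at 20 h.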

Pseudomonas aeruginosa [9] = assay: Ratio of MIC for Pseudomonas aeruginosa PAO1 in absence of PMBN to MIC for Pseudomonas aeruginosa PAO1 in presence of PMBN; type: functional; in short: as §4
Acinetobacter baumannii [10] = assay: Antibacterial activity against Acinetobacter baumannii ATCC 17978 after 20 hrs by broth microdilution method; type: functional; settings: ATCC 17978, 20 h; in short: as §2
Acinetobacter baumannii [11] = assay: Antibacterial activity against Acinetobacter baumannii ATCC 17978 after 20 hrs in the presence of PMBN by broth microdilution method; type: functional; settings: ATCC 17978, 20 h; in short: as §2
Enterococcus faecalis [12] = assay: Bactericidal activity against vancomycin-resistant Enterococcus faecalis NCTC 12201 assessed as time required to kill bacteria by >6 log10CFU/ml at 4 times MIC by Miles Misra dilution method; type: functional
In short: (§5)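 Flasks of TSB inoculated at ~10^6 cfu/mL, compound added at 4 × MIC, shaken at 200 rpm and 37 °C. Samples taken at 1, 2, 4, 6 and 24 h and plated by Miles Misra dilution for CFU/mL. Bactericidal means a loss of >3 log CFU/mL. Three independent repeats, error bars SD.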

Pseudomonas aeruginosa [13] = assay: Antibacterial activity against Pseudomonas aeruginosa PAO1 after 20 hrs in the presence of PMBN by broth microdilution method; type: functional; settings: PAO1, 20 h; in short: as §2
Klebsiella pneumoniae [14] = assay: Antibacterial activity against Klebsiella pneumoniae M6 after 20 hrs in the presence of PMBN by broth microdilution method; type: functional; settings: M6, 20 h; in short: as §2
Klebsiella pneumoniae [15] = assay: Ratio of MIC for Klebsiella pneumoniae M6 in absence of PMBN to MIC for Klebsiella pneumoniae M6 in presence of PMBN; type: functional; in short: as §4
Klebsiella pneumoniae [16] = assay: Ratio of MIC for Klebsiella pneumoniae NCTC 13368 in absence of Pa-beta-N to MIC for Klebsiella pneumoniae NCTC 13368 in presence of Pa-beta-N; type: functional; in short: as §1
Pseudomonas aeruginosa [17] = assay: Antibacterial activity against Pseudomonas aeruginosa NCTC 13437 after 20 hrs in the presence of PMBN by broth microdilution method; type: functional; settings: NCTC 13437, 20 h; in short: as §2
Acinetobacter baumannii [18] = assay: Ratio of MIC for Acinetobacter baumannii AYE in absence of Pa-beta-N to MIC for Acinetobacter baumannii AYE in presence of Pa-beta-N; type: functional; in short: as §1
Pseudomonas aeruginosa [19] = assay: Antibacterial activity against Pseudomonas aeruginosa PAO1 after 20 hrs in the presence of Pa-beta-N and magnesium ions by broth microdilution method; type: functional; settings: PAO1, 20 h; in short: as §2
Staphylococcus aureus [20] = assay: Bactericidal activity against methicillin-resistant Staphylococcus aureus EMRSA-15 assessed as time required to kill bacteria by >6 log10CFU/ml at 4 times MIC by Miles Misra dilution method; type: functional; in short: as §5
Staphylococcus aureus [21] = assay: Antibacterial activity against methicillin-resistant Staphylococcus aureus MRSA252 after 20 hrs by broth microdilution method; type: functional; settings: MRSA252, 20 h; in short: as §3
Enterococcus faecalis [22] = assay: Bactericidal activity against vancomycin-resistant Enterococcus faecalis NCTC 12201 at 4 times MIC after 10 hrs by Miles Misra dilution method; type: functional
Klebsiella pneumoniae [23] = assay: Antibacterial activity against Klebsiella pneumoniae NCTC 13368 after 20 hrs by broth microdilution method; type: functional; settings: NCTC 13368, 20 h; in short: as §2
Pseudomonas aeruginosa [24] = assay: Antibacterial activity against Pseudomonas aeruginosa NCTC 13437 after 20 hrs in the presence of Pa-beta-N and magnesium ions by broth microdilution method; type: functional; settings: NCTC 13437, 20 h; in short: as §2
Staphylococcus aureus [25] = assay: Antibacterial activity against methicillin-resistant Staphylococcus aureus EMRSA-15 after 20 hrs by broth microdilution method; type: functional; settings: EMRSA-15, 20 h; in short: as §3
Pseudomonas aeruginosa [26] = assay: Antibacterial activity against Pseudomonas aeruginosa PAO1 after 20 hrs by broth microdilution method; type: functional; settings: PAO1, 20 h; in short: as §2
Pseudomonas aeruginosa [27] = assay: Ratio of MIC for Pseudomonas aeruginosa NCTC 13437 in absence of PMBN to MIC for Pseudomonas aeruginosa NCTC 13437 in presence of PMBN; type: functional; in short: as §4
Acinetobacter baumannii [28] = assay: Ratio of MIC for Acinetobacter baumannii ATCC 17978 in absence of PMBN to MIC for Acinetobacter baumannii ATCC 17978 in presence of PMBN; type: functional; in short: as §4
Klebsiella pneumoniae [29] = assay: Antibacterial activity against Klebsiella pneumoniae NCTC 13368 after 20 hrs in the presence of Pa-beta-N and magnesium ions by broth microdilution method; type: functional; settings: NCTC 13368, 20 h; in short: as §2
Enterococcus faecalis [30] = assay: Antibacterial activity against vancomycin-resistant Enterococcus faecalis NCTC 12201 after 20 hrs by broth microdilution method; type: functional; settings: NCTC 12201, 20 h; in short: as §3
[31] = Cytotoxicity against human HeLa cells assessed as cell viability at 25 uM after 24 hrs by MTT assay; type: cell-based; settings: read-out: Activity
In short: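 HeLa cells, 10000 per well, were grown at 37 °C in 5% CO2 and allowed to settle for 24 h. Compound was then added in triplicate for 24 h of continuous exposure. Viability was read by MTT colorimetry, with absorbance at 570 nm.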

Pseudomonas aeruginosa [32] = assay: Antibacterial activity against Pseudomonas aeruginosa NCTC 13437 after 20 hrs by broth microdilution method; type: functional; settings: NCTC 13437, 20 h; in short: as §2
Acinetobacter baumannii [33] = assay: Ratio of MIC for Acinetobacter baumannii ATCC 17978 in absence of Pa-beta-N to MIC for Acinetobacter baumannii ATCC 17978 in presence of Pa-beta-N; type: functional; in short: as §1
[34] = Stabilization of FAM/TAMRA-labeled AT-rich DNA duplex (unknown origin) assessed as change in melting temperature at 1 uM by FRET-based assay
In short: (§6)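 FRET melting of a FAM/TAMRA-labelled AT-rich oligonucleotide, 400 nM working solution in 50 mM potassium, 50 mM cacodylate, pH 7.4. DNA was annealed at 85 °C for 6 min, then held at 25 °C for 5 h, and mixed 1:1 with sample. Fluorescence was read every 0.5 °C from 30 to 100 °C, with a 30 s hold per step. ΔTm is measured against the blank, in triplicate.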

Klebsiella pneumoniae [35] = assay: Antibacterial activity against Klebsiella pneumoniae M6 after 20 hrs by broth microdilution method; type: functional; settings: M6, 20 h; in short: as §2
Enterococcus faecalis [36] = assay: Antibacterial activity against vancomycin-sensitive Enterococcus faecalis NCTC 775 after 20 hrs by broth microdilution method; type: functional; settings: NCTC 775, 20 h; in short: as §2
Acinetobacter baumannii [37] = assay: Ratio of MIC for Acinetobacter baumannii AYE in absence of PMBN to MIC for Acinetobacter baumannii AYE in presence of PMBN; type: functional; in short: as §4
Staphylococcus aureus [38] = assay: Antibacterial activity against methicillin-sensitive Staphylococcus aureus ATCC 9144 after 20 hrs by broth microdilution method; type: functional; settings: ATCC 9144, 20 h; in short: as §2
[39] = Stabilization of FAM/TAMRA-labeled AT-rich DNA duplex (unknown origin) assessed as change in melting temperature at 5 uM by FRET-based assay; in short: as §6
Staphylococcus aureus [40] = assay: Bactericidal activity against methicillin-resistant Staphylococcus aureus EMRSA-15 at 4 times MIC after 10 hrs by Miles Misra dilution method; type: functional
Acinetobacter baumannii [41] = assay: Antibacterial activity against Acinetobacter baumannii AYE after 20 hrs by broth microdilution method; type: functional; in short: as §2
Staphylococcus aureus [42] = assay: Inhibition of Staphylococcus aureus DNA gyrase assessed as reduction in pNO1 supercoiling at 0.5 ug/mL by fluorescent dye-based assay
In short: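 Supercoiling plate assay run per the kit instructions. S. aureus gyrase was incubated with compound and plasmid pNO1. Negatively supercoiled plasmid was captured by a triplex-forming oligonucleotide, stained with a fluorescent dye and read by fluorescence (excitation 485 nm). Percent inhibition was reported.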

Staphylococcus aureus [43] = assay: Bactericidal activity against methicillin-resistant Staphylococcus aureus EMRSA-15 assessed as time required to kill bacteria by 3 log10CFU/ml at 4 times MIC by Miles Misra dilution method; type: functional; in short: as §5
Enterococcus faecalis [44] = assay: Bactericidal activity against vancomycin-resistant Enterococcus faecalis NCTC 12201 assessed as time required to kill bacteria by <3 log10CFU/ml at 4 times MIC by Miles Misra dilution method; type: functional; in short: as §5

SMILES: Cc1nc2ccc(C(=O)Nc3cccc(-c4ccc(-n5c(C)nc6cc(C(=O)NCCCCN(C)C)ccc65)nc4)c3)cc2[nH]1
- Ratio (Klebsiella pneumoniae [1]): >=4
- MIC (Acinetobacter baumannii [2]): 8 µg/mL
- MIC (Klebsiella pneumoniae [3]): 16 µg/mL
- MIC (Klebsiella pneumoniae [4]): 32 µg/mL
- MIC (Acinetobacter baumannii [5]): 8 µg/mL
- Ratio (Pseudomonas aeruginosa [6]): 2 - 4
- MIC (Acinetobacter baumannii [7]): 16 µg/mL
- MIC (Enterococcus faecium): ≤ 0.125 µg/mL
- Ratio (Klebsiella pneumoniae [8]): 4
- Ratio (Pseudomonas aeruginosa [9]): >16
- MIC (Acinetobacter baumannii [10]): > 32 µg/mL
- MIC (Acinetobacter baumannii [11]): 8 µg/mL
- Time (Enterococcus faecalis [12]): 2 h
- MIC (Pseudomonas aeruginosa [13]): 16 µg/mL
- MIC (Klebsiella pneumoniae [14]): 16 µg/mL
- Ratio (Klebsiella pneumoniae [15]): 4
- Ratio (Klebsiella pneumoniae [16]): 2 - 4
- MIC (Pseudomonas aeruginosa [17]): 16 µg/mL
- Ratio (Acinetobacter baumannii [18]): 2 - 4
- MIC (Pseudomonas aeruginosa [19]): > 32 µg/mL
- Time (Staphylococcus aureus [20]): 2 h
- MIC (Staphylococcus aureus [21]): 2 µg/mL (≈ 3.33 µM)
- Activity (Enterococcus faecalis [22]): inactive
- MIC (Klebsiella pneumoniae [23]): > 32 µg/mL
- MIC (Pseudomonas aeruginosa [24]): > 32 µg/mL
- MIC (Staphylococcus aureus [25]): 1 µg/mL (≈ 1.66 µM)
- MIC (Pseudomonas aeruginosa [26]): > 32 µg/mL
- Ratio (Pseudomonas aeruginosa [27]): >16
- Ratio (Acinetobacter baumannii [28]): 2
- MIC (Klebsiella pneumoniae [29]): 32 µg/mL
- MIC (Enterococcus faecalis [30]): 0.25 µg/mL (≈ 0.416 µM)
- viability at 24 h, 25 µM [31]: > 98%
- MIC (Pseudomonas aeruginosa [32]): > 32 µg/mL
- Ratio (Acinetobacter baumannii [33]): 2 - 4
- deltaTm [34]: 0.3 °C
- MIC (Klebsiella pneumoniae [35]): > 32 µg/mL
- MIC (Enterococcus faecalis [36]): 0.5 µg/mL (≈ 0.832 µM)
- Ratio (Acinetobacter baumannii [37]): 2
- MIC (Staphylococcus aureus [38]): 0.5 µg/mL (≈ 0.832 µM)
- deltaTm [39]: 0.6 °C
- Activity (Staphylococcus aureus [40]): inactive
- MIC (Acinetobacter baumannii [41]): > 32 µg/mL

SMILES: C[C@H]1COc2c(N3CCN(C)CC3)c(F)cc3c(=O)c(C(=O)O)cn1c23.C[C@H]1COc2c(N3CCN(C)CC3)c(F)cc3c(=O)c(C(=O)O)cn1c23.O [LEVOFLOXACIN]
- MIC (Enterococcus faecium): 0.5 µg/mL
- Time (Staphylococcus aureus [20]): 24 h
- MIC (Staphylococcus aureus [21]): 8 µg/mL
- MIC (Staphylococcus aureus [25]): 8 µg/mL
- inhibition (Staphylococcus aureus [42]): 57.9%
- MIC (Enterococcus faecalis [30]): 1 µg/mL
- Time (Staphylococcus aureus [43]): 6 h
- MIC (Enterococcus faecalis [36]): 1 µg/mL
- MIC (Staphylococcus aureus [38]): 0.12 µg/mL
- Time (Enterococcus faecalis [44]): 24 h
